Experimental data as given in ChEMBL document CHEMBL1124636, “3,4-Dihydro-2H-1-benzopyran-2-carboxylic acids and related compounds as leukotriene antagonists” (J Med Chem, 1989).

What was measured:
Cavia porcellus [1] = assay: (§1) Inhibition of leukotriene D4 induced bronchoconstriction in anesthetized guinea pigs after aerosol administration as 1% solution; assay type: functional, organism-based
Procedure, shortened: (§2)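 Guinea pigs given propranolol 0.1 mg/kg iv 5 min before 5-min ultrasonic nebulizer exposure to aqueous, NaOH-neutralized drug (% w/v) or distilled water, breathing spontaneously. LTD4 50 µg/kg iv 30 s after exposure; tracheal pressure change.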

Cavia porcellus [2] = assay: as §1; assay type: functional; procedure, shortened: as §2
Cavia porcellus [3] = assay: (§3) Inhibition of leukotriene D4 induced bronchoconstriction in anesthetized guinea pigs after intravenous administration at a dose of 10 mg/kg; assay type: functional; details: for ED50: read-out: ID50 (the source's name)
Procedure, shortened: (§4)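 Male Hartley guinea pigs, 400–600 g, urethane 2 g/kg ip, jugular cannula, propranolol 0.1 mg/kg iv 5 min before challenge, succinylcholine 1.2 mg/kg iv, ventilated. Vehicle or drug iv 30 s before LTD4 25 µg/kg iv; tracheal pressure change.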

[4] = test system: Cysteinyl leukotriene receptor (Cavia porcellus); assay: Inhibitory activity to block binding of [3H]leukotriene D4 to Cysteinyl leukotriene D4 receptor sites in homogenized guinea pig lung at 10 uM
[5] = biological target: Cysteinyl leukotriene receptor (Cavia porcellus); assay: Inhibitory activity to block binding of [3H]leukotriene D4 to LTD4 receptor sites in homogenized guinea pig lung
[6] = test system: Cysteinyl leukotriene receptor (Cavia porcellus); assay: Inhibitory activity to block binding of [3H]leukotriene D4 to LTD4 receptor sites in homogenized guinea pig lung at 10 uM
Rattus norvegicus = organism: Rattus norvegicus; assay: Inhibitory activity to inhibit Inophore-induced arachidonic acid metabolism (inhibition of LTB4 formation) in rat; assay type: functional, organism-based
Procedure, shortened: (§5)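 Rat peritoneal macrophages adhered 90 min at 37 °C, labeled with [14C]arachidonic acid 90 min, washed. Compound 30 min at 37 °C, then A23187 0.5 µM for 20 min. LTB4 and PGE2 in medium by radioimmunoassay.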

[7] = Inhibitory activity to inhibit Inophore-induced arachidonic acid metabolism (inhibition of PGE-2 formation) in rat; assay type: functional; procedure, shortened: as §5
[8] = biological target: T1, Cysteinyl leukotriene receptor 1 (Cavia porcellus) (UniProt Q2NNR5); assay: as §1; details: concentration not given here; procedure, shortened: as §2
T1 sequence (whole entry): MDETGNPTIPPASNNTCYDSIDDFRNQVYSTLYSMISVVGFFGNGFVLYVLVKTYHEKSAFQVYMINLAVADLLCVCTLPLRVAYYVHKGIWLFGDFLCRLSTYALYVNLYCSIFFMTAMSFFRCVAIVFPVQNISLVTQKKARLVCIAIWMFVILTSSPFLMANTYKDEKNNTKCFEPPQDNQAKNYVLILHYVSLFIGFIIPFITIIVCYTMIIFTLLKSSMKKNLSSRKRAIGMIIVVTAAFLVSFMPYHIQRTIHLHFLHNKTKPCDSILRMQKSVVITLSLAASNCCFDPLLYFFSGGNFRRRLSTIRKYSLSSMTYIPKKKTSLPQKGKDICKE

[9] = biological target: T1, Cysteinyl leukotriene receptor 1 (Cavia porcellus); assay: as §3; assay type: organism-based; set-up: dose 10 mg/kg; procedure, shortened: as §4
[10] = biological target: T1, Cysteinyl leukotriene receptor 1 (Cavia porcellus); assay: Inhibitory activity of compound to block binding of radiolabeled Cysteinyl leukotriene D4 receptor sites in homogenized guinea pig lung at 10 uM
Procedure, shortened: (§6)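 Lung from male Hartley guinea pigs (400–500 g), homogenized in sucrose/Tris pH 7.5 with protease inhibitors; 30000g membrane pellet in 10 mM PIPES pH 7.5, 50 mM NaCl. Binding: Tyrode, 0.1% BSA, 1 mM glycine, 1 mM cysteine, 3.5 nM [3H]LTD4, 100–200 µg protein, 20 °C, 30 min; glass-fiber filtration. Nonspecific with 10^-6 M LTD4. Triplicate screen at 10 µM; IC50 by linear regression.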

[11] = test system: Cysteinyl leukotriene receptor (Cavia porcellus); assay: Inhibitory activity of compound to block binding of radiolabeled leukotriene D4 to receptor sites in homogenized guinea pig lung at 10 uM
Cavia porcellus [12] = assay: Inhibition of leukotriene D4 induced bronchoconstriction in anesthetized guinea pigs after intravenous administration; assay type: functional; details: read-out: ID50 (the source's name); procedure, shortened: as §4
[13] = biological target: T2, Cysteinyl leukotriene receptor 1 (Cavia porcellus, UniProt Q2NNR5); assay: Inhibitory activity of compound to block binding of [3H]leukotriene D4 to Cysteinyl leukotriene D4 receptor sites in homogenized guinea pig lung; procedure, shortened: as §6
T2 sequence (Q2NNR5 whole entry): T1 sequence (whole entry)

[14] = biological target: Dual specificity calcium/calmodulin-dependent 3',5'-cyclic nucleotide phosphodiesterase 1A (Bos taurus, UniProt P14100); assay: Inhibition of bovine heart Phosphodiesterase 1A
Cavia porcellus [15] = assay: In vivo guinea pig bronchoconstriction against leukotriene C4 when administered a compound dose (mg/kg) intravenously; assay type: functional; details: Lung, iv, read-out: ID50 (the source's name)
Cavia porcellus [16] = assay: In vivo guinea pig bronchoconstriction against leukotriene D4 when administered a compound dose (mg/kg) intravenously; assay type: functional; details: Lung, iv, read-out: ID50 (the source's name); procedure, shortened: as §4
Cavia porcellus [17] = organism: Cavia porcellus; assay: In vitro activity to inhibit leukotriene D4 induced contraction of guinea pig trachea; assay type: functional; details: read-out: pA2 (converted)
Procedure, shortened: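 Guinea pig tracheal smooth muscle contracted by LTD4; pA2 and Schild slope reported.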

Cavia porcellus [18] = organism: Cavia porcellus; assay: In vitro activity to inhibit SRS-A induced contraction of guinea pig ileum

Chain of Dual specificity calcium/calmodulin-dependent 3',5'-cyclic nucleotide phosphodiesterase 1A (P14100 whole entry): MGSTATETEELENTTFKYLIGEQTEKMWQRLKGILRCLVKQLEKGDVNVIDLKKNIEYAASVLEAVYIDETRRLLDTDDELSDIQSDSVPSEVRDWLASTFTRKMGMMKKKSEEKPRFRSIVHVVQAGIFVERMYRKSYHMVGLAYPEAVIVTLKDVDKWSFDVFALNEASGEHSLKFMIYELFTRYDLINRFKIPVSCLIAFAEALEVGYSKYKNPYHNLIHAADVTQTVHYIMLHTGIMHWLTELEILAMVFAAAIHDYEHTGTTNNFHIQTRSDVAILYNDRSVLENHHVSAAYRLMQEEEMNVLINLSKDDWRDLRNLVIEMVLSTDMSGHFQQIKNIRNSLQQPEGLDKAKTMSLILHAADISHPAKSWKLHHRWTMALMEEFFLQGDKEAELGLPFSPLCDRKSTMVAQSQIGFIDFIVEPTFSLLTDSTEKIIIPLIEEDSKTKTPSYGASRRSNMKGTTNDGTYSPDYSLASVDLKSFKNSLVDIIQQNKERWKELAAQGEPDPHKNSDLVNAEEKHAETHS

SMILES	Inhibition (Cavia porcellus [2]) [%]	inhibition in vivo at 10 mg/kg (Cavia porcellus [3]) [%]	inhibition [4] [%]	inhibition [6] [%]	also measured
CCCc1c(OCCCCCOc2cc3c(cc2C(=O)CC)CCC(C(=O)O)O3)ccc(C(C)=O)c1O (stereo not given)	60	7	52	–	IC50 (Cavia porcellus [1]): 0.3 % conc
CCCc1c(OCCCCCOc2cc3c(cc2C(C)=O)CCC(C(=O)NS(=O)(=O)c2ccccc2)O3)ccc(C(C)=O)c1O (stereo not given)	53	26	–	87	IC50 (Cavia porcellus [1]): 1 % conc; IC50 [5]: 2 µM
CCCc1c(OCCCCCOc2cc3c(cc2C(C)=O)CCC2(CCC(C(=O)O)CC2)O3)ccc(C(C)=O)c1O (stereo not given)	83	32	–	81	IC50 (Cavia porcellus [1]): 0.08 % conc; IC50 [5]: 4 µM
CCCc1c(OCCC(C)(C)CCOc2cc3c(cc2C(C)=O)CCC(C(=O)O)O3)ccc(C(C)=O)c1O (stereo not given)	23	15	–	68	IC50 [5]: 7 µM
CCCc1c(OCCCCCCc2cc3c(cc2C(C)=O)CCC(C(=O)O)O3)ccc(C(C)=O)c1O (stereo not given)	65	46	20	–	IC50 (Cavia porcellus [1]): 0.3 % conc
COc1ccc2c(c1)c(CC(=O)O)c(C)n2C(=O)c1ccc(Cl)cc1 [INDOMETHACIN]	–	–	–	–	IC50 (Rattus norvegicus): 60 µM; IC50 [7]: 0.1 µM
CCCCCCCCCCCCc1ccccc1C(SCCC(=O)O)SCCC(=O)O	–	–	–	–	inhibition [8]: 39%; inhibition [9]: 29%; inhibition [10]: 24%
O=C(O)CCSC(SCCC(=O)O)c1ccccc1CCCCCCCCc1ccccc1	58	20	–	–	Inhibition [11]: 81%
COc1cc(C(=O)NS(=O)(=O)c2ccccc2)ccc1Cn1ncc2ccc(NC(=O)OC3CCCC3)cc21 [ICI-198615]	99	100	–	98	IC50 (Cavia porcellus [1]): 0.006 % conc; ED50 (Cavia porcellus [12]): 0.03 mg/kg; IC50 [5]: 0.001 µM
O=S(=O)(Nc1cccc(OCc2ccc3ccccc3n2)c1)C(F)(F)F [RITOLUKAST]	–	61	–	–	ED50 (Cavia porcellus [12]): 4 mg/kg
CCCc1c(OCCCOc2cc3c(cc2C(C)=O)CCC(C(=O)O)O3)ccc(C(C)=O)c1O (stereo not given)	31	35	63	–	IC50 [13]: 6 µM
CCCc1c(OCCCCCOc2ccc3c(c2)OC(C(=O)O)CC3)ccc(C(C)=O)c1O (stereo not given)	50	0	11	–	IC50 (Cavia porcellus [1]): 1 % conc
CCCc1c(OCCCCCOc2cc3c(cc2C(C)=O)CCC(CCC(=O)O)O3)ccc(C(C)=O)c1O (stereo not given)	31	86	–	94	ED50 (Cavia porcellus [3]): 5 mg/kg; IC50 [5]: 2 µM
CC(=O)c1ccc(OCCCCCOc2cc3c(cc2C(C)=O)CCC(C(=O)O)O3)cc1O (stereo not given)	0	85	–	0	ED50 (Cavia porcellus [12]): 5 mg/kg
CCCc1c(OCCCOc2cc(NC(=O)c3nn[nH]n3)c(C)cc2Cl)ccc(C(C)=O)c1O [CGP-35949]	–	49	–	94	IC50 [5]: 1 µM
CCCc1c(OCc2ccccc2CCOc2cc3c(cc2C(C)=O)CCC(C(=O)O)O3)ccc(C(C)=O)c1O (stereo not given)	12	24	26	–	–
CCCc1c(OCCCS(=O)(=O)c2ccc(C(=O)CCC(=O)O)cc2)ccc(C(C)=O)c1O [L-648051]	70	73	0	–	IC50 (Cavia porcellus [1]): 0.7 % conc; ED50 (Cavia porcellus [12]): 6 mg/kg
Cn1c(=O)c2[nH]cnc2n(C)c1=O [THEOPHYLLINE]	–	–	–	–	IC50 [14]: 500 µM
CCCc1c(OCCCCCOc2ccc3c(c2C(C)=O)OC(C(=O)O)CC3)ccc(C(C)=O)c1O (stereo not given)	1	19	–	72	IC50 [5]: 5 µM

SMILES	Inhibition (Cavia porcellus [2]) [%]	inhibition in vivo at 10 mg/kg (Cavia porcellus [3]) [%]	inhibition [4] [%]	inhibition [6] [%]	also measured
CC(C)c1ccc2c(c1)c(SC(C)(C)C)c(CC(C)(C)C(=O)O)n2Cc1ccc(Cl)cc1	–	–	–	–	IC50 (Rattus norvegicus): 0.2 µM; IC50 [7]: 5 µM
CCCc1c(OCCCCCCOc2cc3c(cc2C(C)=O)CCC(C(=O)O)O3)ccc(C(C)=O)c1O (stereo not given)	36	66	96	–	IC50 [13]: 5 µM; ED50 (Cavia porcellus [12]): 5 mg/kg
CCCc1c(OCCCSc2ccc([C@@H](O)[C@H](C)CC(=O)O)cc2)ccc(C(C)=O)c1O [L-649923]	–	72	–	–	ED50 (Cavia porcellus [12]): 6 mg/kg
CCCc1c(OCCCCCOc2cc3c(cc2Cl)CCC(C(=O)O)O3)ccc(C(C)=O)c1O (stereo not given)	0	16	–	45	–
CCCc1c(OCCCCCOc2cc3c(cc2Br)CCC(C(=O)O)O3)ccc(C(C)=O)c1O (stereo not given)	0	13	57	–	–
CCCc1c(OCCCCCOc2c(C(C)=O)cc3c(c2CCC)OC(C(=O)O)CC3)ccc(C(C)=O)c1O (stereo not given)	–	–	–	–	inhibition [8]: 44%
CCCc1c(OCCCCCOc2cc3c(cc2C(C)=O)CCC(C)(C(=O)O)O3)ccc(C(C)=O)c1O (stereo not given)	85	50	–	64	IC50 (Cavia porcellus [1]): 0.2 % conc; ED50 (Cavia porcellus [12]): 10 mg/kg; IC50 [5]: 6 µM
CCCc1c(OCCCCOc2cc3c(cc2C(C)=O)CCC(C(=O)O)O3)ccc(C(C)=O)c1O (stereo not given)	37	36	26	–	–
CCCc1c(OCCCCCOc2cc(OCC(=O)O)ccc2C(C)=O)ccc(C(C)=O)c1O	46	20	–	65	IC50 (Cavia porcellus [1]): 1 % conc; IC50 [5]: 5 µM
CCCc1c(O)c(C(C)=O)cc(Cl)c1OCCCCCOc1cc2c(cc1C(C)=O)CCC(C(=O)O)O2 (stereo not given)	10	11	47	–	–
CCCc1c(OCCCCCOc2cc3c(cc2[N+](=O)[O-])CCC(C(=O)O)O3)ccc(C(C)=O)c1O (stereo not given)	0	18	–	48	–
CCCc1c(OCCCCCOc2cc3c(cc2C(C)=O)CC[C@H](C(=O)O)O3)ccc(C(C)=O)c1O	–	–	–	–	ED50 (Cavia porcellus [15]): 6 mg/kg; ED50 (Cavia porcellus [16]): 4 mg/kg; Kb (Cavia porcellus [17]): 0.794 µM; IC50 (Cavia porcellus [18]): 0.1 µM
CCCc1c(OCCCCc2nnn[nH]2)ccc(C(C)=O)c1O [TOMELUKAST]	62	77	–	–	IC50 (Cavia porcellus [1]): 0.4 % conc; ED50 (Cavia porcellus [12]): 5 mg/kg
CC(C)C(C)c1nc2c(=O)[nH]c(=O)[nH]c2[nH]1 (stereo not given)	–	–	–	–	IC50 [14]: 100 µM
CCCc1c(OCc2cccc(COc3cc4c(cc3C(C)=O)CCC(C(=O)O)O4)c2)ccc(C(C)=O)c1O (stereo not given)	28	20	60	–	IC50 [13]: 7 µM
CCCc1c(OCCOCCOc2cc3c(cc2C(C)=O)CCC(C(=O)O)O3)ccc(C(C)=O)c1O (stereo not given)	31	50	8	–	ED50 (Cavia porcellus [12]): 10 mg/kg
CCCc1c(OCCCCCOc2cc3c(cc2C(C)=O)CC(C(=O)O)O3)ccc(C(C)=O)c1O (stereo not given)	88	25	12	–	IC50 (Cavia porcellus [1]): 0.04 % conc
CCCc1c(OCCCCCOc2cc3c(cc2C(C)=O)CCC(CCCCC(=O)O)O3)ccc(C(C)=O)c1O (stereo not given)	–	10	–	47	–
CCCc1c(OCCCCCOc2cc3c(cc2C(C)=O)CCC(C(=O)O)C3)ccc(C(C)=O)c1O (stereo not given)	23	51	65	–	IC50 [13]: 7 µM; ED50 (Cavia porcellus [3]): 10 mg/kg
